Data reported in publication PMC7867784 (Translational Lung Cancer Research, 2021).
Where “and” joins values, the source holds several entries; their conditions need not be identical. Identical values can stand only once. Like-named read-outs stand apart in the source and are kept apart here.

What was measured:
[1] = ALL-RET pharmacokinetic analysis; assay type: in vivo, human; settings: for free fraction of Cmin in a steady state: 450 mg BID; for AUC / Cmax / concentration at 10 h / Tmax: human, plasma, oral; for concentration at 10 h: Cmin (plasma concentration at 10 h after administration), mean ± SD [min–max]; for Tmax: median [min–max]
RET-rearranged NSCLC = experiment: ALL-RET phase 1/2 trial: antitumor efficacy; assay type: in vivo, human
Procedure, shortened: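 Patients with RET-rearranged NSCLC confirmed by at least 2 of 3 methods (multiplex RT-PCR, break-apart FISH, targeted NGS), previously treated with ≥1 chemotherapy regimen, ECOG PS 0–2, with measurable lesions. The test compound was given BID in 21-day cycles until respite, dose reduction or discontinuation criteria were met. Response was assessed by RECIST v1.1 on central review. DCR was defined as CR+PR+SD lasting at least 8 weeks.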

[2] = cited from earlier work; for Cmax: AF-002JG study; for AUC0-10: global study
[3] = 450 mg, Day 15, 450 mg BID, N=5
[4] = 600 mg, Day 15, 600 mg BID, N=3
[5] = 450 mg BID, 25 RET-TKI-naïve patients
[6] = 450 mg BID, RET-TKI-naïve (n=25)
[7] = 450 mg BID, of 25 RET-TKI-naïve patients

For `CCc1cc2c(cc1N1CCC(N3CCOCC3)CC1)C(C)(C)c1[nH]c3cc(C#N)ccc3c1C2=O` [alectinib], the “free fraction of Cmin in a steady state” value [1] was < 4.8 ng/mL, the “free fraction of Cmin in a steady state” value ([1]; equivalent of ng/mL value) was < 10 nM and the AUC ([1]; 450 mg) was 4820 ng·h/mL. The Cmax ([1]; 450 mg) was 576 ± 215 ng/mL, the concentration at 10 h ([1]; 450 mg, Day 1, 450 mg, N=6) was 118 ng/mL and the concentration at 10 h [1, 3] was 483 ng/mL. It also gave a Tmax ([1]; 450 mg, Day 1, 450 mg, N=6) of 5.91 h, a Tmax [1, 3] of 7.97 h and an AUC ([1]; 600 mg) of 8600 ng·h/mL. The Cmax ([1]; 600 mg) was 1050 ng/mL, the concentration at 10 h ([1]; 600 mg, Day 1, 600 mg, N=6) was 278 ng/mL and the concentration at 10 h [1, 4] was 911 ng/mL. For the same compound, the Tmax ([1]; 600 mg, Day 1, 600 mg, N=6) was 7.01 h, the Tmax [1, 4] was 5.77 h and the “patients who could continue treatment for more than 1 year” value (RET-rearranged NSCLC; 450 mg BID) was 5. For the same compound, the “DCR (disease control rate, at 8 weeks)” value (RET-rearranged NSCLC; [5]) was 52%, the “patients with disease stabilization for more than 1 year” value (RET-rearranged NSCLC; [5]) was 5 and the “patients with disease stabilization for more than 1 year, percent” value (RET-rearranged NSCLC; [5]) was 20%. For the same compound, the “ORR (objective/overall response rate)” value (RET-rearranged NSCLC; 450 mg BID, 25 RET-TKI-naïve patients, central review) was 4%, the “median PFS” value (RET-rearranged NSCLC; 450 mg BID, 25 RET-TKI-naïve patients, 95% CI 2.0–5.4) was 3.4 months and the “median OS” value (RET-rearranged NSCLC; 450 mg BID, 25 RET-TKI-naïve patients, 95% CI 5.4–NE) was 19.0 months and 19 months. The “Best overall response NE (not evaluated), %” value (RET-rearranged NSCLC; [6]) was 8%, the “Best overall response PD, %” value (RET-rearranged NSCLC; [6]) was 40% and the “Best overall response PR, %” value (RET-rearranged NSCLC; [6]) was 4%. The “Best overall response SD, %” value (RET-rearranged NSCLC; [6]) was 48%, the “patients with disease control at 8 weeks” value (RET-rearranged NSCLC; [7]) was 13 and the “patients with objective response” value (RET-rearranged NSCLC; [7]) was 1. The “treatment duration of the patient who showed PR” value (RET-rearranged NSCLC; one patient with KIF5B-RET, phase 2, 450 mg BID) was ~2 years, the “activity against RET-rearranged NSCLC (conclusion)” value (RET-rearranged NSCLC; phase 1/2, Japanese patients) was “limited activity” and the Cmax ([2]; 460 mg BID) was 618 ± 165 ng/mL. For the same compound, the AUC0-10 ([2]; 460 mg BID) was 4,980±1,340 ng·h/mL, the Cmax ([2]; 600 mg BID) was 676 ± 186 ng/mL and the AUC0-10 ([2]; 600 mg BID) was 5,400±1,400 ng·h/mL.
